Data: ChEMBL document CHEMBL2176990, “Synthesis and biological evaluation of 5-benzylidenepyrimidine-2,4,6(1H,3H,5H)-trione derivatives for the treatment of obesity-related nonalcoholic fatty liver disease” (J Med Chem, 2012)
Activity calls are given as the source filed them. The rule behind the calls is not given here.

Assays:
[1] = system: HepG2; assay: Reduction of glucose consumption in insulin-resistant human HepG2 cells at 10 uM after 24 hrs by glucose oxidase method; assay type: functional, cell-based
In short: (§1)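 HepG2 cells in DMEM (22.2 mM glucose) with 10% FBS, exposed to 0.1 μM insulin from plating for 2 days. At confluence, given fresh 22.2 mM glucose DMEM with test agents for 24 h. Medium glucose measured by glucose oxidase. Consumption = blank minus remaining glucose, normalized to MTT. Three independent experiments.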

[2] = system: HepG2; assay: Reduction of glucose consumption in insulin-resistant human HepG2 cells at 10 uM after 24 hrs by glucose oxidase method in presence of 0.1 uM of insulin; assay type: functional, cell-based; in short: as §1
[3] = system: HepG2; assay: Reduction of glucose consumption in insulin-resistant human HepG2 cells at 10 uM after 24 hrs by glucose oxidase method in presence of 22.2 mM of glucose; assay type: functional, cell-based; in short: as §1
[4] = system: 3T3-L1; assay: Up-regulation of adiponectin expression in mouse 3T3L1 cells at 10 uM after 24 hrs by ELISA; assay type: functional
In short: (§2)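 3T3-L1 preadipocytes grown to 2 days post-confluence. Differentiated with 0.5 mM IBMX, 0.25 μM dexamethasone and 1 μg/mL insulin for 2 days, then insulin alone for 2 days, then 10% FBS DMEM. On day 12, treated 24 h; secreted adiponectin and leptin measured by ELISA. Three independent experiments.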

[5] = system: 3T3-L1; assay: Down-regulation of […] expression in mouse 3T3L1 cells at 10 uM after 24 hrs by ELISA; assay type: functional; in short: as §2

Structure (SMILES): O=C1NC(=O)C(=Cc2ccc(OC3CCN(C(=O)c4ccccn4)CC3)cc2)C(=O)N1
- Activity [1]: inactive
- Activity [2]: inactive

Structure (SMILES): O=C1NC(=O)C(=Cc2ccc(C(=O)NC3CCN(c4ccc([N+](=O)[O-])cn4)CC3)cc2)C(=O)N1
- Activity [3]: Active
- Activity [2]: Active

Structure (SMILES): O=C1NC(=O)C(=Cc2ccc(OC3CCN(C(=O)c4ccncc4)CC3)cc2)C(=O)N1
- Activity [4]: Active
- Activity [5]: inactive
- Activity [3]: Active
- Activity [2]: Active

Structure (SMILES): O=C1NC(=O)C(=Cc2ccc(OC3CCN(C(=O)c4cccc(Cl)n4)CC3)cc2)C(=O)N1
- Activity [1]: inactive
- Activity [2]: inactive

Structure (SMILES): N#Cc1cccnc1N1CCC(NC(=O)c2ccc(C=C3C(=O)NC(=O)NC3=O)cc2)CC1
- Activity [1]: inactive
- Activity [2]: inactive

Structure (SMILES): O=C1NC(=O)C(=Cc2ccc(OC3CCN(c4ncccc4C(F)(F)F)CC3)cc2)C(=O)N1
- Activity [4]: Active
- Activity [5]: inactive
- Activity [3]: Active
- Activity [2]: Active

Structure (SMILES): COc1cc(OC2CCN(c3ncccc3C#N)CC2)cc(OC)c1C=C1C(=O)NC(=S)NC1=O
- Activity [1]: inactive
- Activity [2]: inactive

Structure (SMILES): O=C1NC(=O)C(=Cc2ccc(OC3CCN(C(=O)c4cccnc4)CC3)cc2)C(=O)N1
- Activity [1]: inactive
- Activity [2]: inactive

Structure (SMILES): O=C1NC(=O)C(=Cc2ccc(OC3CCN(c4ccc(C(F)(F)F)cn4)CC3)cc2)C(=O)N1
- Activity [1]: inactive
- Activity [2]: inactive

Structure (SMILES): CS(=O)(=O)N(Cc1ccc(C=C2C(=O)NC(=O)NC2=O)cc1)C1CCN(C(=O)c2cccc(OC(F)(F)C(F)F)c2)CC1
- Activity [1]: inactive
- Activity [2]: inactive

Structure (SMILES): O=C1NC(=O)C(=Cc2ccc(OC3CCN(C(=O)c4ccc(Cl)cn4)CC3)cc2)C(=O)N1
- Activity [1]: inactive
- Activity [2]: inactive

Structure (SMILES): O=C1NC(=O)C(=Cc2ccc(OC3CCN(c4ccc([N+](=O)[O-])cn4)CC3)cc2)C(=O)N1
- Activity [1]: inactive
- Activity [2]: inactive

Structure (SMILES): O=C1NC(=O)C(=Cc2ccc(OC3CCN(c4ncccc4C(F)(F)F)CC3)c(F)c2)C(=O)N1
- Activity [1]: inactive
- Activity [2]: inactive

Structure (SMILES): O=C1NC(=O)C(=Cc2ccc(C(=O)N3CCC(Nc4cc([N+](=O)[O-])ccn4)CC3)cc2)C(=O)N1
- Activity [1]: inactive
- Activity [2]: inactive
